Drawing on ChEMBL document CHEMBL1143613, “Neurosteroid analogues. 10. The effect of methyl group substitution at the C-6 and C-7 positions on the GABA modulatory and anesthetic actions of (3alpha,5alpha)- and (3alpha,5beta)-3-hydroxypregnan-20-one” (J Med Chem, 2005), this text covers IC50, ED50 and Ratio for 12 compounds.

The target in assay [1] is GABA-A receptor; anion channel. As to the kind of experiment: Displacement of [35S]TBPS from picrotoxin site of GABA-A receptor of rat brain membranes. The assay is classed as cell membranes, Membrane.
Assay [2] in a line: Dose required for measuring loss of swimming reflex (LSR) in Xenopus laevis tadpoles. The assay is classed as functional. The method, boiled down:
(§1)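 Xenopus laevis tadpoles scored for loss of swimming (LSR) or righting (LRR) response. 10 animals were used at each of five or more concentrations. Error given as standard error of the mean.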

A short description of assay [3]: Dose required for measuring the loss of righting reflex (LRR) in Xenopus laevis tadpoles. The class given is functional. The method, boiled down:
as §1

Assay [4] deals with T1, GABA-A receptor; alpha-1/beta-2/gamma-2 (Rattus norvegicus) (UniProt P18508+P62813+P63138). As to the kind of experiment: Ratio of currents mediated by rat Alpha-1-beta-2-gamma-2L GABA-A receptor expressed in Xenopus oocytes at 10 uM in presence of 2 uM GABA. The class given is cell-based. The conditions noted are these: Oocyte. In short, it runs like this:
(§2)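 Rat α1β2γ2L GABAA receptors expressed in Xenopus oocytes. Test compound at 0.1, 1 or 10 µM was co-applied with 2 µM GABA, the control GABA concentration. The value is the ratio of current with compound to current without it. At least four oocytes per concentration, with standard error of the mean.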

Assay [5] has as its target T1, GABA-A receptor; alpha-1/beta-2/gamma-2 (Rattus norvegicus). As to the kind of experiment: Ratio of currents mediated by rat Alpha-1-beta-2-gamma-2L GABA-A receptor expressed in Xenopus oocytes at 0.1 uM in presence of 2 uM GABA. The assay is classed as cell-based. Particulars: Oocyte. The method, boiled down:
as §2

The target is the same in assay [6]. Kind of assay: Ratio of currents mediated by rat Alpha-1-beta-2-gamma-2L GABA-A receptor expressed in Xenopus oocytes at 1.0 uM in presence of 2 uM GABA. The assay is classed as cell-based. Particulars: Oocyte. In short, it runs like this:
as §2

For assay [7] the target is unchanged. As to the kind of experiment: Ratio of currents mediated by rat Alpha-1-beta-2-gamma-2L GABA-A receptor expressed in Xenopus oocytes at 10 uM in the absence of GABA. The class given is cell-based. The conditions noted are these: Oocyte. In short, it runs like this:
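Direct gating on rat α1β2γ2L GABAA receptors in Xenopus oocytes. Compound at 10 µM was applied with no GABA. The value is the compound-only current divided by the current from 2 µM GABA alone. At least four oocytes, with standard error of the mean.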

As for `CC(=O)[C@H]1CC[C@H]2[C@@H]3[C@H](C)C[C@@H]4C[C@@H](O)CC[C@]4(C)[C@H]3CC[C@]12C`, in assay [1], the IC50 turned out to be 10800 nM. In addition, the ED50 in assay [2] came to 10000 nM; in assay [3] it was 1250 nM.
`CC(=O)[C@H]1CC[C@H]2[C@@H]3[C@H](C)C[C@@H]4C[C@H](O)CC[C@]4(C)[C@H]3CC[C@]12C` showed an IC50 in assay [1] of 1040 nM. The figures for the ED50 in assay [2] and in assay [3] were 5500 nM and 1670 nM, respectively.
As for `CC(=O)[C@H]1CC[C@H]2[C@@H]3C[C@@H](C)[C@H]4C[C@H](O)CC[C@]4(C)[C@H]3CC[C@]12C`, the IC50 in assay [1] amounted to 5.7 nM. Also, the Ratio in assay [4] came out at 10; in assay [5], 2.5; in assay [6], 7.7; in assay [7], 0.59. Further, the ED50 was 1050 nM in assay [2] and 510 nM in assay [3].
For the compound `CC(=O)[C@H]1CC[C@H]2[C@@H]3C[C@@H](C)[C@@H]4C[C@H](O)CC[C@]4(C)[C@H]3CC[C@]12C`, the IC50 in assay [1] was 45 nM. For the same compound, the Ratio in assay [4] was 22.5; in assay [5] it was 1.48; in assay [6], 4.36; in assay [7], 0.62. Besides, the ED50 in assay [2] stood at 550 nM; in assay [3], 400 nM.
In the case of `CC(=O)[C@H]1CC[C@H]2[C@@H]3CC[C@@H]4C[C@H](O)CC[C@]4(C)[C@H]3CC[C@]12C`, the Ratio in assay [4] amounted to 9.77; in assay [5] it was 1.2; in assay [6], 2.82; in assay [7], 0.06. The ED50 in assay [2] was found to be 300 nM; in assay [3] it was 60 nM.
As for `CC(=O)[C@H]1CC[C@H]2[C@@H]3CC[C@H]4C[C@H](O)CC[C@]4(C)[C@H]3CC[C@]12C`, the Ratio in assay [4] was found to be 9.65; in assay [5], 1.26; in assay [6], 3.89; in assay [7], 0.37. Also, the ED50 in assay [2] amounted to 5500 nM; in assay [3] it was 420 nM.
With `CC(=O)[C@H]1CC[C@H]2[C@@H]3C[C@H](C)[C@@H]4C[C@H](O)CC[C@]4(C)[C@H]3CC[C@]12C`, the IC50 in assay [1] is 3080 nM. In addition, the Ratio came out at 2.51 in assay [4], 0.96 in assay [5], 1.02 in assay [6] and 0.15 in assay [7]. Also, the ED50 in assay [2] was found to be 5500 nM; in assay [3], 2660 nM.
In turn, `CC(=O)[C@H]1CC[C@H]2[C@@H]3[C@@H](C)C[C@@H]4C[C@H](O)CC[C@]4(C)[C@H]3CC[C@]12C` registered an IC50 in assay [1] of 1240 nM. Also, the results for the ED50 in assay [2] and in assay [3] were 5500 nM and 1360 nM, respectively.
Turning to `CC(=O)[C@H]1CC[C@H]2[C@@H]3[C@H](C)C[C@H]4C[C@@H](O)CC[C@]4(C)[C@H]3CC[C@]12C`, the ED50 in assay [2] worked out at 5500 nM; in assay [3], 1630 nM.
`CC(=O)[C@H]1CC[C@H]2[C@@H]3C[C@H](C)[C@H]4C[C@H](O)CC[C@]4(C)[C@H]3CC[C@]12C` had an IC50 in assay [1] of 2940 nM. Moreover, the Ratio in assay [4] was determined as 3.24; in assay [5] it was 1.01; in assay [6], 1.17; in assay [7], 0.06. For the same compound, the results for the ED50 in assay [2] and in assay [3] were 8900 nM and 1400 nM, respectively.
`CC(=O)[C@H]1CC[C@H]2[C@@H]3[C@H](C)C[C@H]4C[C@H](O)CC[C@]4(C)[C@H]3CC[C@]12C`: the IC50 in assay [1] came out at 5990 nM. For the same compound, the ED50 turned out to be 5500 nM in assay [2] and 2680 nM in assay [3].
In the case of `CC(=O)[C@H]1CC[C@H]2[C@@H]3[C@@H](C)C[C@H]4C[C@H](O)CC[C@]4(C)[C@H]3CC[C@]12C`, the IC50 in assay [1] came out at 1240 nM. The ED50 in assay [2] stood at 5500 nM; in assay [3], 1340 nM.
